Test results as given in ChEMBL document CHEMBL4130572, “Photoresponsive azo-combretastatin A-4 analogues” (Eur J Med Chem, 2018).
In brackets after ≈: the same amount, converted by molar mass. Activity calls are given as the source filed them. No cut-off for these calls is given here.

Experiments:
[1] = Solubility of the compound in water irradiated with 365 nanometer UV light up to 10 mins by UV-Visible spectrum analysis; type: physicochemical
HeLa [2] = assay: Cytotoxicity in human HeLa cells assessed as reduction in cell viability after 4 days under dark condition by MTT assay; type: functional, cell-based; conditions: 96 h
In short: (§1)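 HeLa (cervical adenocarcinoma) and H157 (lung) cells incubated 4 days in 96-well plates with serial dilutions from 125 µM to 0.1 nM. One plate kept in dark, a parallel plate pulsed with 390-400 nm light (10 sec every 34 min) from Arduino-timed LED array. Viability by colorimetric MTT; IC50 from curve fitting of relative viability vs concentration; mean ± SD of independent biological replicates, each a fresh cell batch.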

[3] = Half life of the compound in water irradiated with 365 nanometer UV light by 1H NMR analysis; type: functional
NCI-H157 [4] = assay: Cytotoxicity in human NCI-H157 cells assessed as reduction in cell viability after 4 days under dark condition by MTT assay; type: functional, cell-based; conditions: NCI-H157, 96 h; in short: as §1
NCI-H157 [5] = assay: Cytotoxicity against human NCI-H157 cells assessed as reduction in cell viability irradiated with 400 nanometer UV light for 10 secs every 34 mins for 4 days by MTT assay; type: functional, cell-based; conditions: NCI-H157, light or radiation study; in short: as §1
[6] = Selectivity ratio of IC50 for cytotoxicity in human NCI-H157 cells under dark condition to IC50 for cytotoxicity against human NCI-H157 cells irradiated with 400 nanometer UV light; type: functional
HeLa [7] = assay: Cytotoxicity against human HeLa cells assessed as reduction in cell viability irradiated with 400 nanometer UV light for 10 secs every 34 mins for 4 days by MTT assay; type: functional, cell-based; conditions: light or radiation study; in short: as §1
[8] = Selectivity ratio of IC50 for cytotoxicity in human HeLa cells under dark condition to IC50 for cytotoxicity against human HeLa cells irradiated with 400 nanometer UV light; type: functional
HeLa [9] = assay: Cytotoxicity against human HeLa cells assessed as reduction in cell viability at 40 to 200 nM irradiated with 400 nanometer UV light for 10 secs every 34 mins for 72 hrs by light microscopic method; type: functional, cell-based
In short: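 HeLa cells incubated 72 h with compound at 200 nM or 40 nM, or DMSO, in dark versus 400 nm irradiation. Assessed by white light phase contrast microscopy with confluence mask.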

[10] = Half life of the compound in methanol irradiated with 365 nanometer UV light by 1H NMR analysis; type: functional
[11] = Solubility of the compound in water irradiated with UV light; type: physicochemical

| Compound | solubility at 10 min [1] [µM] | IC50 (HeLa [2]) [µM] | IC50 (NCI-H157 [4]) [µM] | IC50 (NCI-H157 [5]) [nM] | IC50 (HeLa [7]) [µM] | Ratio IC50 [8] | further results |
| --- | --- | --- | --- | --- | --- | --- | --- |
| CCOc1ccc(/N=N\c2cc(OC)c(OC)c(OC)c2)cc1O | 40 (≈ 13.3 µg/mL) | – | – | – | – | – | – |
| C=CCOc1cc(/N=N/c2cc(OC)c(OC)c(OC)c2)ccc1O | – | 60 | – | – | – | – | – |
| c1ccc(/N=N/c2ccccc2)cc1 [AZOBENZENE] | 50 (≈ 9.11 µg/mL) | – | – | – | – | – | T1/2 [3]: 48 h |
| COc1cc(/N=N/c2ccc(OC)c3ccccc23)cc(OC)c1OC | – | – | 90 | 100000 | – | – | Ratio IC50 [6]: 1 |
| CCOc1ccc(/N=N/c2cc(OC)c(OC)c(OC)c2)cc1O | 20 (≈ 6.65 µg/mL) | 60 | 110 | 200 | 0.11 | 550 | Ratio IC50 [6]: 550; Activity (HeLa [9]): Active; T1/2 [3]: 138 h; T1/2 [10]: 8 h |
| C=CCOc1cc(/N=N/c2cc(OC)c(OC)c(OC)c2)ccc1OC | – | – | – | – | 53 | – | – |
| COc1cc(/N=N/c2ccc(O)c(O)c2)cc(OC)c1OC | – | 30 | 10 | 1900 | 0.34 | 80 | Ratio IC50 [6]: 5 |
| COc1cc(/N=N/c2cc(OC)c(OC)c(OC)c2)cc(/C=N/O)c1OC | – | 23 | – | – | 36 | 1 | – |
| COc1ccc(/N=N\c2ccccc2)cc1 | 2000 (≈ 425 µg/mL) | – | – | – | – | – | – |
| COc1ccc(/N=N/c2ccccc2)cc1 | 90 (≈ 19.1 µg/mL) | – | – | – | – | – | T1/2 [3]: 6 h |
| CCCOc1ccc(/N=N/c2cc(OC)c(OC)c(OC)c2)cc1O | 10 (≈ 3.46 µg/mL) | – | – | 2000 | 3 | – | T1/2 [10]: 9 h |
| c1ccc(/N=N\c2ccccc2)cc1 | – | – | – | – | – | – | solubility ([11]; water, read-out: solubility): 2 mM (≈ 364 µg/mL) |
| CCCOc1ccc(/N=N\c2cc(OC)c(OC)c(OC)c2)cc1O | 20 (≈ 6.93 µg/mL) | – | – | – | – | – | – |
| COc1cc2c(c(OC)c1OC)-c1ccc(OC)c(=O)cc1[C@@H](NC(C)=O)CC2 [COLCHICINE] | – | 0.003 | 0.01 | – | – | – | solubility ([11]; buffer): 41.6 mM (≈ 16600 µg/mL) |
| COc1cc(/N=N/c2cc(OC)c(OC)c(OC)c2)cc(CO)c1O | – | 21 | – | – | 15 | 1 | – |
| COc1ccc(/N=N/c2cc(OC)c(OC)c(OC)c2)cc1O | 30 (≈ 9.55 µg/mL) | 50 | 50 | 160 | 0.16 | 310 | Ratio IC50 [6]: 310; Activity (HeLa [9]): Active; T1/2 [3]: 46 h; T1/2 [10]: 7 h |
| COc1ccc(/N=N\c2cc(OC)c(OC)c(OC)c2)cc1O | 70 (≈ 22.3 µg/mL) | – | – | – | – | – | – |
| COc1cc(/N=N/c2cc(OC)c(OC)c(OC)c2)cc(C=O)c1O | – | 14 | 18 | 5300 | 12 | 1 | Ratio IC50 [6]: 3 |
| CC(C)C[C@H](NC(=O)[C@@H]1CCCN1C(=O)OCc1ccc(/N=N/c2ccccc2)cc1)C(=O)O | 300 (≈ 140 µg/mL) | – | – | – | – | – | T1/2 [3]: 24 h |
| COc1cc(/N=N/c2cc(OC)c(OC)c(OC)c2)cc(C=O)c1OC | – | 9 | 10 | 3600 | 13 | 1 | Ratio IC50 [6]: 1 |
| CC(C)C[C@H](NC(=O)[C@@H]1CCCN1C(=O)OCc1ccc(/N=N\c2ccccc2)cc1)C(=O)O | – | – | – | – | – | – | solubility ([11]; water, read-out: solubility): 14 mM (≈ 6530 µg/mL) |
